# Reference: ChEMBL document CHEMBL1153051, “Peperomins as anti-inflammatory agents that inhibit the NF-kappaB signaling pathway” (Bioorg Med Chem Lett, 2009)
# The source made the active and inactive calls. The calls are words filed in the database; no cut-off is given here.
# What was measured:
# [1] = biological target: T1, Inhibitor of nuclear factor kappa-B kinase subunit beta (Homo sapiens) (UniProt O14920); assay: Inhibition of human FLAG-tagged IKK-beta expressed in HEK293 cells at 50 uM by Western blot analysis in presence of ATP; format: cell-based
# T1 sequence (whole entry): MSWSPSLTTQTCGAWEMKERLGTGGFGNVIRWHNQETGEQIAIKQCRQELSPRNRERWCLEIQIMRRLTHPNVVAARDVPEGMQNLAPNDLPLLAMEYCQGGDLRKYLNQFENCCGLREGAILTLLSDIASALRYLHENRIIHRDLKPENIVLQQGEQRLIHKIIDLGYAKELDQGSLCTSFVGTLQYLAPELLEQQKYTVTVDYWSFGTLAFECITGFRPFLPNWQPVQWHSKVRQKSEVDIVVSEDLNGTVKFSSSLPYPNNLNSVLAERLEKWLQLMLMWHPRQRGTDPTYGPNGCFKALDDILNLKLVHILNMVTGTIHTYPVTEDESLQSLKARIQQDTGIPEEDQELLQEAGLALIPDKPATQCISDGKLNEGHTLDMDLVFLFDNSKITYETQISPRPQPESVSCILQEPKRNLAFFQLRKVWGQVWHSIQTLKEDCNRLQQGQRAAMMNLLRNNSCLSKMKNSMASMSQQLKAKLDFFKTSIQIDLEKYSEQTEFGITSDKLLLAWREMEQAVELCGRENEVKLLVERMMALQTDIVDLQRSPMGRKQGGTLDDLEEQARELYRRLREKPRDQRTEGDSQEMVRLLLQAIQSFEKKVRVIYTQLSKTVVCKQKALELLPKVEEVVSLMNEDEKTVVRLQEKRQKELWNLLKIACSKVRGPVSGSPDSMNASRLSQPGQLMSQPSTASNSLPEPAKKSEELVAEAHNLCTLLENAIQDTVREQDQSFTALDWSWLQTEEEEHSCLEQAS
# Procedure, shortened: (§1)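 FLAG-IKKβ was transiently overexpressed in HEK293 cells for 24 h, then immunoprecipitated with anti-FLAG antibody. Precipitates were incubated with or without compound before the kinase reaction, and the phosphorylated product was read out by Western blot.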
# A549 [2] = assay: Antiinflammatory activity in human A549 cells assessed as reduction of TNF-alpha-induced cell surface ICAM1 expression upto 100 uM preincubated for 1 hr before TNFalpha challenge measured after 6 hrs by Western blot analysis; format: functional, cell-based
# Procedure, shortened: (§2)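 A549 cells pretreated 1 h with peperomins at various concentrations, then TNF-α (2.5 ng/mL) or IL-1 (0.25 ng/mL) added for 6 h with compound still present. Whole-cell lysates were Western blotted for ICAM-1, with β-actin as loading control.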
# A549 [3] = assay: Reduction of IL1-induced COX2 expression in human A549 cells at 100 uM preincubated for 1 hr before IL1 challenge measured after 6 hrs by Western blot analysis; format: functional, cell-based
# Procedure, shortened: (§3)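 Cox-2 protein was Western blotted in A549 cells, with β-actin as loading control. Cells were pretreated 1 h with compound at various concentrations, then exposed 6 h to TNF-α (2.5 ng/mL) or IL-1 (0.25 ng/mL) in its continued presence.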
# A549 [4] = assay: Antiinflammatory activity in human A549 cells assessed as reduction of IL1-induced increase in cell surface ICAM1 expression upto 100 uM preincubated for 1 hr before IL1 challenge measured after 6 hrs by ELISA; format: functional, cell-based
# Procedure, shortened: (§4)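 Cell ELISA of surface ICAM-1 on A549 cells. Cells were pretreated 1 h across a concentration series, then stimulated 6 h with TNF-α (2.5 ng/mL) or IL-1 (0.25 ng/mL) with compound present. Values are means ± SD of triplicate cultures.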
# A549 [5] = assay: Antiinflammatory activity in human A549 cells assessed as reduction of TNF-alpha-induced increase in cell surface ICAM1 expression upto 100 uM preincubated for 1 hr before TNFalpha challenge measured after 6 hrs by ELISA; format: functional, cell-based; procedure, shortened: as §4
# A549 [6] = assay: Antiinflammatory activity in human A549 cells assessed as reduction of IL1-induced cell surface ICAM1 expression upto 100 uM preincubated for 1 hr before IL1 challenge measured after 6 hrs by Western blot analysis; format: functional, cell-based; procedure, shortened: as §2
# MCF7 [7] = assay: Cytotoxicity against human MCF7 cells upto 100 uM after 6 hrs by MTT assay; format: cell-based; conditions: mcf7, 6 h
# A549 [8] = assay: Antiinflammatory activity in human A549 cells assessed as complete decrease in TNF-alpha-induced cell surface ICAM1 expression at 100 uM preincubated for 1 hr before TNFalpha challenge measured after 6 hrs by Western blot analysis; format: functional, cell-based; procedure, shortened: as §2
# MCF7 [9] = assay: Antiinflammatory activity in human MCF7 cells assessed as inhibition of IL1-induced cell surface ICAM1 expression upto 100 uM preincubated for 1 hr before IL1 challenge measured after 6 hrs by ELISA; format: functional, cell-based
# A549 [10] = assay: Antiinflammatory activity in human A549 cells assessed as reduction of TNF-alpha-induced increase in cell surface ICAM1 expression preincubated for 1 hr before TNFalpha challenge measured after 6 hrs by ELISA; format: functional, cell-based; procedure, shortened: as §4
# [11] = biological target: T1, Inhibitor of nuclear factor kappa-B kinase subunit beta (Homo sapiens); assay: Inhibition of human FLAG-tagged IKK-beta expressed in HEK293 cells at 0.1 to 100 uM by Western blot analysis in presence of ATP; format: cell-based; procedure, shortened: as §1
# A549 [12] = assay: Antiinflammatory activity in human A549 cells assessed as reduction of IL1-induced increase in cell surface ICAM1 expression preincubated for 1 hr before IL1 challenge measured after 6 hrs by ELISA; format: functional, cell-based; procedure, shortened: as §4
# A549 [13] = assay: Cytotoxicity against human A549 cells upto 100 uM after 6 hrs by MTT assay; format: cell-based; conditions: a549, 6 h
# Procedure, shortened: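 A549 viability by MTT after 6 h exposure to a range of compound concentrations, no cytokine. Viability given as %, means ± SD of triplicate cultures.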
# A549 [14] = assay: Antiinflammatory activity in human A549 cells assessed as substantial decrease in TNF-alpha-induced cell surface ICAM1 expression at > 10 uM preincubated for 1 hr before TNFalpha challenge measured after 6 hrs by Western blot analysis; format: functional, cell-based; procedure, shortened: as §2
# A549 [15] = assay: Antiinflammatory activity in human A549 cells assessed as complete decrease in IL1-induced cell surface ICAM1 expression at 100 uM preincubated for 1 hr before IL1 challenge measured after 6 hrs by Western blot analysis; format: functional, cell-based; procedure, shortened: as §2
# A549 [16] = assay: Antiinflammatory activity in human A549 cells assessed as substantial decrease in IL1-induced cell surface ICAM1 expression at > 10 uM preincubated for 1 hr before IL1 challenge measured after 6 hrs by Western blot analysis; format: functional, cell-based; procedure, shortened: as §2
# [17] = biological target: T2, Inhibitor of nuclear factor kappa-B kinase subunit alpha (Homo sapiens) (UniProt O15111); assay: Inhibition of N-terminal GST-fused human IkappaBalpha (1 to 54) expressed in Escherichia coli BL21
# T2 sequence (whole entry): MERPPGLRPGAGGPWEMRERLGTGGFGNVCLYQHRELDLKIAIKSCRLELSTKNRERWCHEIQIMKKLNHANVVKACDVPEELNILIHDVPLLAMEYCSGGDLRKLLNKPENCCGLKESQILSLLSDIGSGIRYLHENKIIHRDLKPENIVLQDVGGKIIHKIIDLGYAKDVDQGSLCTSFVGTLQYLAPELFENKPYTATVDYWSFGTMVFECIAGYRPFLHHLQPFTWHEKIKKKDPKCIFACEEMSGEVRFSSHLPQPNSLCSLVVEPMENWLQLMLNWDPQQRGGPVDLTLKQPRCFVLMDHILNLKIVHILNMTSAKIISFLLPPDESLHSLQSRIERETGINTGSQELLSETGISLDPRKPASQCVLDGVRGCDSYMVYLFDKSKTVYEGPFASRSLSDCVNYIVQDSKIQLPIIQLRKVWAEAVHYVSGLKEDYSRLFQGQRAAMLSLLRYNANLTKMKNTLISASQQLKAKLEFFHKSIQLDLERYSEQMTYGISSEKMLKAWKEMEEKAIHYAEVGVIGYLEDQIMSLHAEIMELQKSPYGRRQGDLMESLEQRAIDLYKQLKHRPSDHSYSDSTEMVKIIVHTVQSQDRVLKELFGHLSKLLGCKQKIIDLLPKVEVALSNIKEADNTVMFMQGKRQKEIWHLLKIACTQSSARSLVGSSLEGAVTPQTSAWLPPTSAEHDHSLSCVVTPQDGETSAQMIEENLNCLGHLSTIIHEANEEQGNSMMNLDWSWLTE
# Procedure, shortened: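 IKK complex was immunoprecipitated with anti-IKKα from A549 cells. Cells were pretreated 1 h with compound, then given TNF-α (2.5 ng/mL) for 15 min. Precipitates phosphorylated GST-IκBα(1–54) with or without ATP (10 µM). Phospho-substrate was detected by Western blot with anti-phospho-IκB antibody, with bands quantified relative to IKKα.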
# MCF7 [18] = assay: Antiinflammatory activity in human MCF7 cells assessed as inhibition of TNF-alpha-induced cell surface ICAM1 expression upto 100 uM preincubated for 1 hr before TNFalpha challenge measured after 6 hrs by ELISA; format: functional, cell-based
# A549 [19] = assay: Reduction of TNF-alpha-induced COX2 expression in human A549 cells at 100 uM preincubated for 1 hr before TNFalpha challenge measured after 6 hrs by Western blot analysis; format: functional, cell-based; procedure, shortened: as §3
# [20] = biological target: T3, NF-kappa-B inhibitor alpha (Homo sapiens) (UniProt P25963); assay: Inhibition of IL1-stimulated IkappaBalpha degradation in human A549 cells at 0.1 to 100 uM preincubated for 1 hr before IL1 challenge measured after 10 mins by Western blot analysis; format: cell-based
# T3 sequence (whole entry): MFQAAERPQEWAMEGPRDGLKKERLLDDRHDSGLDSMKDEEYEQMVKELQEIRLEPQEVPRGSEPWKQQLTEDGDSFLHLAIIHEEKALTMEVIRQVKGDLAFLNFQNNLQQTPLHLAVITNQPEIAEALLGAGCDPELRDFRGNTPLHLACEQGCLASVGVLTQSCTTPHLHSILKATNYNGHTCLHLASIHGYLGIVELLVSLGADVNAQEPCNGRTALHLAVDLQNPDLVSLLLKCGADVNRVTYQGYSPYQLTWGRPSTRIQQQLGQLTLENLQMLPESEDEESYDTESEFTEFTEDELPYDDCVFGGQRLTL
# A549 [21] = assay: Inhibition of IL1-induced IKKalpha expression in human A549 cells at 100 uM preincubated for 1 hr before IL1 challenge measured after 5 to 30 mins by Western blot analysis; format: functional, cell-based
# A549 [22] = assay: Inhibition of IL1-induced IKK-beta expression in human A549 cells at 100 uM preincubated for 1 hr before IL1 challenge measured after 5 to 30 mins by Western blot analysis; format: functional, cell-based
# A549 [23] = assay: Selectivity for inhibition of TNF-alpha-induced cell surface ICAM1 expression over inhibition of TNF-alpha-induced COX2 expression in human A549 cells; format: functional
# A549 [24] = assay: Inhibition of TNF-alpha-induced IKKalpha expression in human A549 cells at 100 uM preincubated for 1 hr before TNFalpha challenge measured after 5 to 30 mins by Western blot analysis; format: functional, cell-based
# A549 [25] = assay: Inhibition of TNF-alpha-induced IKK-beta expression in human A549 cells at 100 uM preincubated for 1 hr before TNFalpha challenge measured after 5 to 30 mins by Western blot analysis; format: functional, cell-based
# A549 [26] = assay: Selectivity for inhibition of IL1-induced cell surface ICAM1 expression over inhibition of IL1-induced COX2 expression in human A549 cells; format: functional
# [27] = biological target: T3, NF-kappa-B inhibitor alpha (Homo sapiens); assay: Inhibition of TNF-alpha-stimulated IkappaBalpha degradation in human A549 cells at 0.1 to 100 uM preincubated for 1 hr before TNFalpha challenge measured after 15 mins by Western blot analysis
Structure (SMILES),Activity (A549 [2]),Activity (A549 [3]),Activity (A549 [4]),Activity (A549 [5]),Activity (A549 [6]),Activity (MCF7 [7]),Activity (A549 [8]),Activity (A549 [10]),inhibition [11],Activity (A549 [12]),Activity (A549 [13]),Activity (A549 [14]),Activity (A549 [15]),Activity (A549 [16]),inhibition [17],Activity (MCF7 [18]),Activity (A549 [19]),other results
CCCCC/C=C/C=C1/C(=O)C=C[C@@H]1C/C=C\CCCC(=O)O,,,,,,,,,,,,,,,,,,inhibition [1]: Active
COc1cc(C(c2cc(OC)c3c(c2)OCO3)[C@@H]2COC(=O)[C@H]2C)cc2c1OCO2,inactive,inactive,inactive,inactive,inactive,,,,,,,,,,,,,
COc1cc([C@@H](c2cc(OC)c3c(c2)OCO3)[C@@H]2COC(=O)[C@H]2C)cc(OC)c1OC,inactive,inactive,inactive,inactive,inactive,,,,,,,,,,,,,
"C=C1C(=O)OC[C@H]1[C@@H](c1cc(OC)c(OC)c(OC)c1)c1cc(OC)c2c(c1)OCO2 [2,6-DIDEHYDROPEPEROMIN B]",,,,,,Non-toxic,Active,Dose-dependent effect,inactive,Dose-dependent effect,Toxic,Active,Active,Active,Active,Active,Active,inhibition (MCF7 [9]): Active
C=C1C(=O)OC[C@H]1C(c1cc(OC)c2c(c1)OCO2)c1cc(OC)c2c(c1)OCO2 [PEPEROMIN E],,,,,,Non-toxic,Active,Dose-dependent effect,inactive,Dose-dependent effect,Toxic,Active,Active,Active,Active,Active,Active,Activity (MCF7 [9]): Active; inhibition [20]: Active; inhibition (A549 [21]): inactive; inhibition (A549 [22]): inactive; fold change (FC) (A549 [23]): 10; inhibition (A549 [24]): inactive; Activity (A549 [25]): inactive; fold change (FC) (A549 [26]): 10; inhibition [27]: Active
